Screening results: PubChem BioAssay, several laboratories
Most compounds without a hit are left out; they make up all but 1.1% or so of the library.
FAS-TE inh: FAS thioesterase domain inhibitors, primary screen, biochemical, fluorescence intensity, uHTS; AID 602261, 2012; 360,000 compounds, 0.67% hits; recombinant FAS-TE, OMFH fluorogenic substrate, fluorescence endpoint; Fatty acid synthase (Homo sapiens), P49327; inhibition, % at 15 µM;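 active means compounds whose normalised, plate-corrected inhibition of enzyme fluorescence in the single-dose primary screen is 50% or more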;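 further: 0% = DMSO with enzyme and 100% = substrate without enzyme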
SENP1 inh: human SENP1 catalytic domain inhibitors, primary screen, biochemical, FRET, uHTS. 360,000 compounds, 0.21% hits. recombinant SENP1 catalytic domain, CyPet-SUMO1-YPet FRET cleavage. AID 624204, 2012. inhibition, % at 10 µM. Sentrin-specific protease 1 (Homo sapiens), Q9P0U3;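 active means inhibition at least 30% at 10 µM, raw YFP signal under a set limit, fluorescence ratio 0.5 to 1.5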;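 further: 0% = enzyme with DMSO and 100% = no enzyme wells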
Target sequence (Q9P0U3 419-644 limits assumed): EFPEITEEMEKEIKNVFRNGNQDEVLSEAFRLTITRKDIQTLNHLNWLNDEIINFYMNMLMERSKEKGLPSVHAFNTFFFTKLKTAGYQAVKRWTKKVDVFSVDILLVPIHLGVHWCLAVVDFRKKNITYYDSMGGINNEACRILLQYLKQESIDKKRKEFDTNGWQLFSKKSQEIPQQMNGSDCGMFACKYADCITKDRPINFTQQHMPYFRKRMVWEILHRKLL
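system = hSENP1 catalytic domain, recombinant | reagent = SFCypet-SUMO1-SFYpet substrate at 25 nM | doses = one dose per compound, 10 µM, 0.5% DMSO | incubation = enzyme reaction for 50 min at room temperature, dark | measured by = FRET, CFP and YFP emission | controls = no-enzyme low, enzyme-DMSO high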
iPSC survival up: enhancers of single-cell hiPSC survival, primary screen, ATPlite luminescence. 100% = ROCK inhibitor wells, 0% = DMSO. survival enhancement, % at 20 µM. 360,000 compounds, 0.044% hits; in the data active means survival enhancement above about 18%;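 further: cells exposed to compounds for 16 hours before the ATP read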
ABCB6 inh MLPCN: ABCB6 transporter inhibitors, primary screen, K562-ABCB6 cells, flow cytometry, MLPCN library | ATP-binding cassette sub-family B member 6 (Homo sapiens), Q9NP58 | 360,000 compounds, 0.19% hits | AID 602162, 2011 | K562-ABCB6 porphyrin accumulation, 1 h; hits give low values | fluorescence ratio to DMSO, % at 10 µM;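 active means fluorescence ratio to DMSO below 75%, the collection mean minus 3 SD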;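 further: signal is porphyrin accumulated inside mitochondria; 100% equals median channel fluorescence of DMSO control wells; lower ratio means ABCB6 inhibition with less porphyrin fluorescence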
An asterisk follows results filed as active.

O=C(O)c1cccc(Br)c1 was read as FAS-TE inh -6, SENP1 inh 1, iPSC survival up -1 and ABCB6 inh MLPCN 99.
`CNc1nc(Cl)nc(NC(C)(C)C)n1` gave FAS-TE inh -5, SENP1 inh -2, iPSC survival up 17* and ABCB6 inh MLPCN 107.
`O=C1CC(c2ccco2)Cc2nc(N3CCc4ccccc4C3)ncc21` (stereo not drawn) gave FAS-TE inh 9, SENP1 inh 31*, iPSC survival up 3 and ABCB6 inh MLPCN 102.
`CCCCCCN1C=C/C(=C\C=C(C#N)C#N)c2ccccc21` gave FAS-TE inh 41, SENP1 inh 10, iPSC survival up -2 and ABCB6 inh MLPCN 179.
O=C1[C@H]2[C@@H](c3ccc(Cl)cc3)N3C(=O)N(c4cccc(F)c4)C(=O)[C@@]3(Cc3ccc(Cl)cc3)[C@H]2C(=O)N1C1CCCCC1 was read as FAS-TE inh 96*, SENP1 inh 2, iPSC survival up -2 and ABCB6 inh MLPCN 100.
For O=C(NCc1cccc(F)c1)c1cccc2c1C(=O)c1ccc(N3CCCC3)cc1S2(=O)=O the results were FAS-TE inh -119, SENP1 inh -25, iPSC survival up 2 and ABCB6 inh MLPCN 99.
CS(=O)(=O)Nc1ccc2c3c(cccc13)CC2 was read as FAS-TE inh -8, SENP1 inh 7, iPSC survival up 20* and ABCB6 inh MLPCN 97.
Screening CCCCN1C(=O)C(CC(=O)NCc2ccco2)CC(C(=O)N2CCCCCC2)=C1C (stereo not drawn) returned FAS-TE inh 3, SENP1 inh -3, iPSC survival up 1 and ABCB6 inh MLPCN 102.
For O=c1c(C(c2ccc(F)cc2)c2c(O)nc3n(c2=O)CCS3)c(O)nc2n1CCS2 the results were FAS-TE inh -2, SENP1 inh 0, iPSC survival up 0 and ABCB6 inh MLPCN 99.
For CCC(C(=O)Nc1ccc2[nH]ncc2c1)c1ccccc1 (stereo not drawn) the results were FAS-TE inh -17, SENP1 inh 0, iPSC survival up 62* and ABCB6 inh MLPCN 108.
Screening Cc1cc(O)c2c(c1)C(=O)[C@@]13Oc4c5c(c(O)c6c(O)cc(C)cc46)C(=O)C[C@H](O)[C@H]5[C@@H]1[C@@H](O)CC(=O)C3=C2O returned FAS-TE inh 16, SENP1 inh 33*, iPSC survival up -1 and ABCB6 inh MLPCN 103.
Screening CC(C)C[C@@]12C(=O)N(c3cccc(Cl)c3)C(=O)N1[C@H](c1ccc(F)cc1)[C@@H]1C(=O)N(C3CCCCC3)C(=O)[C@@H]12 returned FAS-TE inh 84*, SENP1 inh 0, iPSC survival up -2 and ABCB6 inh MLPCN 98.
`O=C1CC(c2ccco2)CC(O)=C1C=Nc1cc(Cl)ccc1O` (stereo not drawn) gave FAS-TE inh 25, SENP1 inh 37*, iPSC survival up 1 and ABCB6 inh MLPCN 100.
`CC(C)CNC(=O)c1cc([N+](=O)[O-])ccc1N1CCOCC1` gave FAS-TE inh -3, SENP1 inh 1, iPSC survival up 1 and ABCB6 inh MLPCN 100.
`Cc1nn(C)c(Oc2cccc(Cl)c2)c1C=O` gave FAS-TE inh -5, SENP1 inh 1, iPSC survival up 0 and ABCB6 inh MLPCN 74*.
`O=C(Cn1nnc(-c2ccccc2)n1)N/N=C/c1cc([N+](=O)[O-])ccc1O` gave FAS-TE inh -10, SENP1 inh -25, iPSC survival up 5 and ABCB6 inh MLPCN 96.
O=C(CNC(=O)c1ccc2ccccc2c1)NCc1ccc(F)cc1 was read as FAS-TE inh 8, SENP1 inh 1, iPSC survival up 1 and ABCB6 inh MLPCN 82.
O=C1c2cccc3cc([N+](=O)[O-])cc(c23)C(=O)N1c1nncs1 was read as FAS-TE inh -7, SENP1 inh 6, iPSC survival up -1 and ABCB6 inh MLPCN 102.
Cc1nn(CCC#N)c(NC(=O)c2ccc(Cl)cc2Cl)c1P(=O)(Nc1ccc([N+](=O)[O-])cc1)N1CCOCC1 (stereo not drawn) was read as FAS-TE inh 52*, SENP1 inh 4, iPSC survival up 1 and ABCB6 inh MLPCN 102.
Screening C[C@@]12C(=O)N(CCO)CC(=O)N1[C@H](/C=C/c1ccccc1)[C@@H]1C(=O)N(c3ccccc3)C(=O)[C@@H]12 returned ABCB6 inh MLPCN 100.
For O=C(/C=C/c1ccc([N+](=O)[O-])cc1)NCc1ccc2c(c1)OCO2 the results were FAS-TE inh 16, SENP1 inh 2, iPSC survival up -1 and ABCB6 inh MLPCN 99.
`O=C(O)CN1C(=O)/C(=C\c2ccc(OC(=O)c3ccco3)cc2)SC1=S` gave FAS-TE inh -4, SENP1 inh 39*, iPSC survival up 2 and ABCB6 inh MLPCN 102.
For Cn1c(=O)n(C)c2cc([N+](=O)[O-])c(N3CCN(S(=O)(=O)c4ccc5ccccc5c4)CC3)cc21 the results were FAS-TE inh 66*, SENP1 inh 1, iPSC survival up -1 and ABCB6 inh MLPCN 95.
Screening COC(=O)[C@]1(Cc2ccccc2)N[C@H](CN(C)C(=O)Nc2ccccc2)[C@@H]2C(=O)N(C)C(=O)[C@@H]21 returned FAS-TE inh -11, SENP1 inh 4, iPSC survival up 28* and ABCB6 inh MLPCN 92.
Screening Fc1ccc(NC(=S)NCc2ccccc2Cl)cc1 returned FAS-TE inh -5, SENP1 inh 0, iPSC survival up -2 and ABCB6 inh MLPCN 62*.
Screening Cc1ccc(S(=O)(=O)N2CCN(C(C)C(=O)NCC(C)c3ccccc3)CC2)cc1 (stereo not drawn) returned FAS-TE inh 7, SENP1 inh -1, iPSC survival up 0 and ABCB6 inh MLPCN 88.
CC(=O)NN1C(=O)/C(=C\c2ccc(O)cc2)SC1=S was read as FAS-TE inh -5, SENP1 inh 55*, iPSC survival up 2 and ABCB6 inh MLPCN 123.
For COc1cccc(C(=O)NNS(=O)(=O)c2ccc(C)cc2)c1 the results were FAS-TE inh -6, SENP1 inh 2, iPSC survival up -1 and ABCB6 inh MLPCN 95.
COc1cc(/C=C2/SC(=S)NC2=O)ccc1OS(=O)(=O)c1ccc(C)cc1 was read as FAS-TE inh 57*, SENP1 inh 6, iPSC survival up 3 and ABCB6 inh MLPCN 103.
CN(C)c1ccc(/C=C2\N=C(c3ccc(Cl)c([N+](=O)[O-])c3)NC2=O)cc1 was read as FAS-TE inh 27, SENP1 inh 65*, iPSC survival up -5 and ABCB6 inh MLPCN inactive.
For CC1(C(=O)Nc2cnc3ccccc3c2)CCN1C(=O)CCc1ccccc1 (stereo not drawn) the results were FAS-TE inh 0, SENP1 inh 0, iPSC survival up 0 and ABCB6 inh MLPCN 97.
